≈ marks a conversion by molar mass, not a printed value.
Tests used:
Staphylococcus aureus [1] = assay: Antibacterial activity against Staphylococcus aureus ATCC 29213 incubated for 24 hrs by broth microdilution method; assay type: functional; details: ATCC 29213, 24 h
Streptococcus pyogenes [2] = assay: Antibacterial activity against Streptococcus pyogenes ATCC 51339 incubated for 24 hrs by broth microdilution method; assay type: functional; details: ATCC 51339, 24 h
Haemophilus influenzae = assay: Antibacterial activity against Haemophilus influenzae ATCC 49247 incubated for 24 hrs by broth microdilution method; assay type: functional; details: ATCC 49247, 24 h
DNA gyrase = DNA gyrase (Escherichia coli, UniProt P0AES4+P0AES6); assay: Inhibition of Escherichia coli GyrB A2B2 subunits assessed reduction in DNA supercoiling activity by malachite green dye based by spectrophotometry; assay type: protein-complex assay
Procedure, shortened: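 Inhibition was measured as loss of ATPase activity of the E. coli GyrB enzyme and reported as IC50.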

Enterococcus faecalis = assay: Antibacterial activity against Enterococcus faecalis ATCC 29212 incubated for 24 hrs by broth microdilution method; assay type: functional; details: ATCC 29212, 24 h
Staphylococcus aureus [3] = assay: Antibacterial activity against Staphylococcus aureus ATCC 29213 incubated for 24 hrs in presence of 50% horse serum by broth microdilution method; assay type: functional; details: ATCC 29213, 24 h
[4] = Retention time of the compound by HPLC method; assay type: physicochemical
Staphylococcus aureus [5] = assay: Potency shift, ratio of MIC against Staphylococcus aureus ATCC 29213 in presence of 50% horse serum to MIC against taphylococcus aureus ATCC 29213 in absence of 50% horse serum; assay type: functional
Staphylococcus aureus [6] = assay: Antibacterial activity against Staphylococcus aureus ATCC 29213 expressing GyrB T173N and ParE T167N mutant incubated for 24 hrs by broth microdilution method; assay type: functional; details: ATCC 29213, 24 h
Streptococcus pyogenes [7] = assay: Antibacterial activity against Streptococcus pyogenes ATCC 51339 expressing ParE A53S mutant incubated for 24 hrs by broth microdilution method; assay type: functional; details: ATCC 51339, 24 h
Escherichia coli [8] = assay: Antibacterial activity against Escherichia coli ATCC 25922 incubated for 24 hrs by broth microdilution method; assay type: functional; details: ATCC 25922, 24 h
Staphylococcus aureus [9] = assay: Antibacterial activity against Staphylococcus aureus ATCC 29213 expressing GyrB T173N mutant incubated for 24 hrs by broth microdilution method; assay type: functional; details: ATCC 29213, 24 h
Escherichia coli [10] = assay: Antibacterial activity against Escherichia coli N43 expressing efflux pump mutant incubated for 24 hrs by broth microdilution method; assay type: functional; details: N43, 24 h
[11] = system: Staphylococcus epidermidis; assay: Antibacterial activity against Staphylococcus epidermidis ATCC 12228 incubated for 24 hrs by broth microdilution method; assay type: functional; details: ATCC 12228, 24 h
Streptococcus pneumoniae = assay: Antibacterial activity against Streptococcus pneumoniae ATCC 49616 incubated for 24 hrs by broth microdilution method; assay type: functional; details: ATCC 49616, 24 h
[12] = target: DNA topoisomerase 4 subunit B (Escherichia coli K-12, UniProt P20083); assay: Inhibition of Escherichia coli ParE
DNA gyrase subunit B = DNA gyrase subunit B (Staphylococcus aureus, UniProt P0A0K8); assay: Inhibition of Staphylococcus aureus GyrB assessed reduction in DNA supercoiling activity by malachite green dye based by spectrophotometry
[13] = target: DNA topoisomerase 4 subunit B (Staphylococcus aureus, UniProt P0C1S7); assay: Inhibition of Staphylococcus aureus ParE

SMILES	MIC (Staphylococcus aureus [1])	MIC (Streptococcus pyogenes [2])	MIC (Haemophilus influenzae)	IC50 (DNA gyrase)	MIC (Enterococcus faecalis)	MIC (Staphylococcus aureus [3])	Retention_time [4]	Ratio (Staphylococcus aureus [5])	MIC (Staphylococcus aureus [6])	MIC (Streptococcus pyogenes [7])	MIC (Escherichia coli [8])	MIC (Staphylococcus aureus [9])	MIC (Escherichia coli [10])	MIC [11]	MIC (Streptococcus pneumoniae)	IC50 [12]	IC50 (DNA gyrase subunit B)	IC50 [13]
CCNC(=O)Nc1cc(Nc2cccnc2)c(C(=O)Nc2ccccc2)cn1	1 µg/mL (≈ 2.66 µM)	1 µg/mL (≈ 2.66 µM)	> 64 µg/mL	430 nM	0.25 µg/mL (≈ 0.664 µM)	2 µg/mL	1.46 min	2	–	–	–	–	–	–	–	–	–	–
CCNC(=O)Nc1cc(-n2cccn2)c(C(=O)Nc2cccc(Cl)c2)cn1	8 µg/mL (≈ 20.8 µM)	4 µg/mL (≈ 10.4 µM)	> 64 µg/mL	2960 nM	1 µg/mL (≈ 2.6 µM)	–	1.83 min	–	> 64 µg/mL	16 µg/mL (≈ 41.6 µM)	> 64 µg/mL	32 µg/mL (≈ 83.2 µM)	32 µg/mL (≈ 83.2 µM)	2 µg/mL (≈ 5.2 µM)	1 µg/mL (≈ 2.6 µM)	–	–	–
CCNC(=O)Nc1cc(Nc2ccccc2)c(C(=O)Nc2ccccc2)cn1	1 µg/mL (≈ 2.66 µM)	2 µg/mL (≈ 5.33 µM)	> 64 µg/mL	40 nM	0.25 µg/mL (≈ 0.666 µM)	–	1.58 min	–	> 64 µg/mL	16 µg/mL (≈ 42.6 µM)	> 64 µg/mL	2 µg/mL (≈ 5.33 µM)	8 µg/mL (≈ 21.3 µM)	0.25 µg/mL (≈ 0.666 µM)	1 µg/mL (≈ 2.66 µM)	–	–	–
CCNC(=O)Nc1cc(Nc2ccccc2)c(C(=O)Nc2cccc(C)c2)cn1	1 µg/mL (≈ 2.57 µM)	2 µg/mL (≈ 5.14 µM)	> 64 µg/mL	140 nM	0.125 µg/mL (≈ 0.321 µM)	–	1.68 min	–	> 64 µg/mL	> 64 µg/mL	> 64 µg/mL	> 64 µg/mL	> 64 µg/mL	0.5 µg/mL (≈ 1.28 µM)	0.5 µg/mL (≈ 1.28 µM)	–	–	–
CCNC(=O)Nc1cc(Nc2ccccc2)c(C(=O)Nc2cccnc2)cn1	1 µg/mL (≈ 2.66 µM)	1 µg/mL (≈ 2.66 µM)	> 64 µg/mL	170 nM	0.125 µg/mL (≈ 0.332 µM)	4 µg/mL	1.36 min	4	> 64 µg/mL	2 µg/mL (≈ 5.31 µM)	> 64 µg/mL	4 µg/mL (≈ 10.6 µM)	8 µg/mL (≈ 21.3 µM)	0.25 µg/mL (≈ 0.664 µM)	0.25 µg/mL (≈ 0.664 µM)	–	–	–
CCNC(=O)Nc1cc(Nc2ccccc2)c(C(=O)Nc2ccc(N3CCOCC3)nc2)cn1	2 µg/mL (≈ 4.33 µM)	1 µg/mL (≈ 2.17 µM)	> 64 µg/mL	110 nM	0.25 µg/mL (≈ 0.542 µM)	16 µg/mL	1.47 min	8	> 64 µg/mL	4 µg/mL (≈ 8.67 µM)	> 64 µg/mL	> 64 µg/mL	> 64 µg/mL	1 µg/mL (≈ 2.17 µM)	0.5 µg/mL (≈ 1.08 µM)	–	–	–
CCNC(=O)Nc1cc(Nc2ccccc2)c(C(=O)Nc2ccc(NC(C)=O)nc2)cn1	2 µg/mL (≈ 4.61 µM)	0.5 µg/mL (≈ 1.15 µM)	> 64 µg/mL	39 nM	0.125 µg/mL (≈ 0.288 µM)	8 µg/mL	1.45 min	4	> 64 µg/mL	2 µg/mL (≈ 4.61 µM)	> 64 µg/mL	> 64 µg/mL	> 64 µg/mL	0.25 µg/mL (≈ 0.577 µM)	0.125 µg/mL (≈ 0.288 µM)	–	–	–
CCNC(=O)Nc1cc(Nc2ccc(O)cc2)c(C(=O)Nc2cccnc2)cn1	8 µg/mL (≈ 20.4 µM)	–	–	28 nM	–	–	–	–	–	–	> 64 µg/mL	–	–	–	–	940 nM	24 nM	86 nM
CCNC(=O)Nc1cc(Nc2cccc(O)c2)c(C(=O)Nc2cccnc2)cn1	–	–	–	36 nM	–	–	–	–	–	–	> 64 µg/mL	–	–	–	–	780 nM	–	–
CCNC(=O)Nc1cc(Nc2ccc(OC)cc2OC)c(C(=O)Nc2cccnc2)cn1	1 µg/mL (≈ 2.29 µM)	–	–	46 nM	–	–	–	–	–	–	> 64 µg/mL	–	–	–	–	42000 nM	41 nM	800 nM
